Here are results for five molecules from paper PMC6953265 (Molecular imaging and biology, 2019).

Series [1] has as its target T1, TSPO (Rattus norvegicus, UniProt P16257). Particulars: earlier study; cited from earlier work.
Series [2] concerns the target T1, TSPO. It is filed as binding. The note with it: C6 glioma cell lysate; for IC50: read-out: TSPO binding affinity (IC50), competition with [^3H]PK 11195 (0.6 nM), 2 h at 25 °C. The gist of the method: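 C6 cells PBS-washed, then freeze-thawed three times in lysis buffer (5.0 mM HEPES, mannitol, sucrose, benzamidine, MgCl2, pH 7.4); lysate 0.5 mg/ml. Lysate incubated with [3H]PK 11195 (final 0.6 nM) and test compound (10−5 to 10−14 M), 2 h, 25 °C. Rapid filtration onto polyethylenimine-presoaked filters, scintillation counting. IC50 fitted in triplicate; fold values are IC50 ratios.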

The target in series [3] is T1, TSPO. The note with it: mean ± SEM, n = 5, cited from earlier work.
Series [4] addresses T1, TSPO. As to the kind of experiment: Compartmental modeling of dynamic PET data. It is filed as in vivo. Particulars: for VT ratio between tumor and normal brain: from VT values of Table 1; for K1/k2 / VT / k3/k4 (BPND): mean ± SEM, n = 7.
For series [5], the target named is T1, TSPO. Format: in vivo. The note with it: blocking with [^19F]VUIIS1018A 10 mg/kg 5 min before tracer. The procedure, abridged: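 C6 glioma-bearing male Wistar rats, catheterised venous and arterial. Unlabelled (19F) analogue of tracer, 10 mg/kg, given 5 min before 18F tracer (1.1 ± 0.3 mCi, jugular catheter), then 60-min dynamic microPET with CT attenuation correction. Time-activity curves from tumour and contralateral brain VOIs. BPND maps by SRTM2, normal cerebrum as reference tissue. n = 3.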

Series [6] relates to C6 glioma. The experiment in a line: In vivo uptake of [^18F]VUIIS1018A, 60-min dynamic PET in C6 glioma-bearing rats. Set-up: species or system rat. The gist of the method:
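Male Wistar rats, 1.0 × 10^5 C6 glioma cells implanted stereotactically in right hemisphere 2 weeks before imaging; tumours confirmed by T2-weighted MRI at 4.7T. Venous and arterial catheters placed. 18F-labelled tracer 1.1 ± 0.3 mCi given via jugular catheter in microPET; 60-min listmode dynamic scan (32 frames), CT attenuation correction, 2D OSEM reconstruction. Tumour and contralateral brain VOIs gave time-activity curves.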

The structures appear in SMILES notation. “And” between values parts separate entries of the source, which are not always exact repeats. Equal entries are not always repeated. Where two headings read alike, the source gives them in different places.

Take `CCc1cc(CC)n2nc(-c3ccc(OCCF)cc3)c(CC(=O)N(CC)CC)c2n1` [VUIIS1008, 2-(5,7-diethyl-2-(4-(2-fluoroethoxy)phenyl)pyrazolo[1,5-a]pyrimidin-3-yl)-N,N-diethylacetamide]: in series [1], the “fold enhancement in binding affinity compared to DPA-714” value is recorded as 36 fold.
Broadly, the IC50 is the concentration that inhibits the measured activity by half. In the case of `CCCCc1cc(C)nc2c(CC(=O)N(CC)CC)c(-c3ccc(OCCF)cc3)nn12` [VUIIS1018A], in series [2] (ratio of IC50 values), the “fold enhancement in binding affinity compared with DPA-714” value (“fold enhancement … with DPA-714” for short) was around 700 fold and the “fold enhancement in binding affinity compared with VUIIS1008” value was 20 fold. Also, the IC50 in series [2] was 0.0162 nM.
Take `CCCCc1cc(C)n2nc(-c3ccc(OCCF)cc3)c(CC(=O)N(CC)CC)c2n1` [VUIIS1018B]: in series [2] (ratio of IC50 values), the “fold lower binding affinity than VUIIS1018A” value is given as 6000 fold. In series [2], the IC50 came to 100 nM.
As to `CCc1cc(CC)n2nc(-c3ccc(OCC[18F])cc3)c(CC(=O)N(CC)CC)c2n1` [[^18F]VUIIS1008, 2-(5,7-Diethyl-2-(4-(2-[^18?F]fluoroethoxy)phenyl)pyrazolo[1,5-a]pyrimidin-3-yl)-N,N-diethylacetamide], the K1/k2 in series [3] (Brain) is 0.855 ± 0.325; in series [3] (Tumor), 1.902 ± 0.816. Also, the figures for the VT in series [3] (Brain) and in series [3] (Tumor) were 4.210 ± 1.612 and 25.224 ± 10.035, respectively. Further, the “k3/k4 (BPND)” value in series [3] (Brain) was 4.435 ± 1.387; in series [3] (Brain, listed as [^18 F]VUIIS1008) it was 4.43; in series [3] (Tumor), 12.63 and 12.634 ± 1.406. Moreover, the “VT ratio between tumor and normal brain” value in series [4] was 6.0.
For `CCCCc1cc(C)nc2c(CC(=O)N(CC)CC)c(-c3ccc(OCC[18F])cc3)nn12` [[^18F]VUIIS1018A, 2-(7-Butyl-2-(4-(2-[^18F]Fluoroethoxy)phenyl)-5-Methylpyrazolo[1,5-a] Pyrimidin-3-yl)-N,N-Diethylacetamide], the “fold enhancement … with DPA-714” value in series [2] (ratio of IC50 values) is “approximately 700 fold”. In series [2] (ratio of IC50 values, listed as [^18 F]VUIIS1018A), the “fold enhancement … with DPA-714” value stood at 700 fold. In series [5], the “circulating plasma radioactivity compared with the unblocked scenario” value is reported as “significantly elevated” and the “effect of blocking dose on accumulation in the normal brain” value is listed as “insignificant effect”. In addition, in series [5] (mean ± SD, n = 3), the “overall reduction in tumor PET signal” value is reported as 48.3 ± 2.8%. Moreover, in series [4] (Brain), the K1/k2 is on record as 0.311 ± 0.036; the VT turned out to be 1.214 ± 0.190; the “k3/k4 (BPND)” value was 2.91 and 2.913 ± 0.456. Further, in series [4] (Tumor), the K1/k2 was 0.532 ± 0.130; the VT is on record as 11.036 ± 3.731; the “k3/k4 (BPND)” value was 23.10 and 23.097 ± 4.757. The “VT ratio between tumor and normal brain” value in series [4] was determined as 9.1. In addition, in series [4] (from k3/k4 values of Table 1), the “fold higher k3/k4 in tumor compared with healthy brain” value worked out at 8 fold. In addition, in series [6], the “accumulation in C6 gliomas” value was “robust accumulation” and the “accumulation in normal brain” value is “negligible accumulation”.
